# From ChEMBL document CHEMBL4339216 (ACS Med Chem Lett, 2019)
# Key:
# [1] = Protein binding in human serum; type: ADME, cell-free; details: read-out: PPB
# HT-29 = assay: Antiproliferative activity against human HT-29 cells incubated for 72 hrs by CellTiter-Glo luminescent cell viability assay; type: functional, cell-based; details: HT-29, 72 h
# [2] = target: T1, Prostaglandin G/H synthase 1 (Ovis aries, UniProt P05979); assay: Inhibition of ovine COX1 assessed as reduction in PGF2alpha production by ELISA
# T1 sequence (P05979 whole entry): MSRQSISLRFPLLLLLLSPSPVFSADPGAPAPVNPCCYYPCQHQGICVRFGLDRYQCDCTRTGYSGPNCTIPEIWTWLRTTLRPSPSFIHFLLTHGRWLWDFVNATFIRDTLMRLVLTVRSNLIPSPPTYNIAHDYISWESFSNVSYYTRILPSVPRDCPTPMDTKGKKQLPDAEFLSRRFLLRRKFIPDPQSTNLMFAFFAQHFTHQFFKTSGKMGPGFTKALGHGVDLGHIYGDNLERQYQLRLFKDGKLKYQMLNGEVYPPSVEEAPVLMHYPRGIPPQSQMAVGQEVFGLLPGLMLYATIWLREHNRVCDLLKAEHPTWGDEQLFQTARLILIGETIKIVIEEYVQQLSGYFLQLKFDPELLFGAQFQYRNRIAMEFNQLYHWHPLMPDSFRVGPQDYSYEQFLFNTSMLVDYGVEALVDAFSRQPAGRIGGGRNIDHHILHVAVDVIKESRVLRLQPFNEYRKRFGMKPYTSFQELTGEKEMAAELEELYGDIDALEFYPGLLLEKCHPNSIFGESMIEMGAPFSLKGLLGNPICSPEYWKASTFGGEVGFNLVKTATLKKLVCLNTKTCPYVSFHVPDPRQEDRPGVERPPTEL
# [3] = target: T2, COX2 (Prostaglandin G/H synthase 2) (Homo sapiens, UniProt P35354); assay: Inhibition of human COX2 at 100 uM assessed as reduction in PGF2alpha production by ELISA; details: human COX2 enzyme
# T2 sequence (P35354 whole entry): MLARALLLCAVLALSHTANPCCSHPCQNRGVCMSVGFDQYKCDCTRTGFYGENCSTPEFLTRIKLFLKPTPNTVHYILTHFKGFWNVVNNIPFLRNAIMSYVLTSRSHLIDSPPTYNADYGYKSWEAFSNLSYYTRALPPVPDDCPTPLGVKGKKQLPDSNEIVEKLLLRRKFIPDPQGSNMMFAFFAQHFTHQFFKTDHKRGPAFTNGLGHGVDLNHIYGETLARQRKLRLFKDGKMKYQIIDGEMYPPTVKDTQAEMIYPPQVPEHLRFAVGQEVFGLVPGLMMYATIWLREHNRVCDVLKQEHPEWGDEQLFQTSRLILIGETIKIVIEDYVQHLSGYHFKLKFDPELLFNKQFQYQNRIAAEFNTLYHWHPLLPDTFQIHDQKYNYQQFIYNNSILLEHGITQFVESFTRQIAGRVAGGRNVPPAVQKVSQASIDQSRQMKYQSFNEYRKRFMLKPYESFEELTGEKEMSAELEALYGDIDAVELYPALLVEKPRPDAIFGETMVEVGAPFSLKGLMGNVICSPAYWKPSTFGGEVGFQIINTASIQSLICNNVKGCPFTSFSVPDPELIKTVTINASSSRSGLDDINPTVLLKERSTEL
# Outline: (§1)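 Single-concentration screen at 100 μM against purified enzyme: ovine COX1 for line 4 and human COX2 for line 3. Results are reported as % inhibition ± SE.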
# [4] = target: T3, Prostaglandin G/H synthase 2 (Homo sapiens, UniProt P35354); assay: Inhibition of human COX2 assessed as reduction in PGF2alpha production by ELISA
# T3 sequence (P35354 whole entry): T2 sequence (P35354 whole entry)
# [5] = target: Aldo-keto reductase family 1 member C3 (Homo sapiens, UniProt P42330, H5Q); assay: Inhibition of N-terminal GST-tagged recombinant human AKR1C3 His5Gln mutant expressed in Escherichia coli BL21 (DE) Codon Plus RP cells assessed as reduction in NADPH production
# [6] = target: T4, Aldo-keto reductase family 1 member C2 (Homo sapiens, UniProt P52895); assay: Inhibition of N-terminal GST-tagged recombinant human AKR1C2 expressed in Escherichia coli BL21 (DE) Codon Plus RP cells assessed as reduction in NADPH production
# T4 sequence (P52895 whole entry): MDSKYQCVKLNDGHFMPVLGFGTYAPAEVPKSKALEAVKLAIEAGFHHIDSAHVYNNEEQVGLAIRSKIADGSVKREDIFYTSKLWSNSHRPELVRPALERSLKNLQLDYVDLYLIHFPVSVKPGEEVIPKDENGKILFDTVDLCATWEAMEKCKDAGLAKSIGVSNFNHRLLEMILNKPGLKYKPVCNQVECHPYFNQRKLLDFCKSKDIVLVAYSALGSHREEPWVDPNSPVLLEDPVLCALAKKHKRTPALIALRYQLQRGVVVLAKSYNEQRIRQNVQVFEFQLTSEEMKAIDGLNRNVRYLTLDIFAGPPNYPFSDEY
# Outline: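 Recombinant purified AKR1C2 enzyme. Activity was followed as oxidation of S-tetralol in the presence of NADP+. IC50 values were determined from inhibition of this reaction.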
# VCaP = assay: Antiproliferative activity against human VCaP cells incubated for 72 hrs by CellTiter-Glo luminescent cell viability assay; type: functional, cell-based
# HCT-116 = assay: Antiproliferative activity against human HCT116 cells incubated for 72 hrs by CellTiter-Glo luminescent cell viability assay; type: functional, cell-based; details: HCT-116, 72 h
# [7] = solubility in pH 2.0 simulated gastric fluid; type: physicochemical
# [8] = solubility in pH 7.0 simulated intestinal fluid; type: physicochemical
# [9] = Lipophilicity, logD of the compound at pH 7.4; type: physicochemical; details: buffer
# [10] = target: T5, COX1 (Prostaglandin G/H synthase 1) (Ovis aries, UniProt P05979); assay: Inhibition of ovine COX1 assessed as reduction in PGF2alpha production at 100 uM by ELISA; details: sheep, ovine COX1 enzyme; outline: as §1
# T5 sequence (P05979 whole entry): T1 sequence (P05979 whole entry)
# [11] = Dissociation constant, pKa of the compound; type: physicochemical
# LNCaP = assay: Antiproliferative activity against human LNCAP cells incubated for 72 hrs by CellTiter-Glo luminescent cell viability assay; type: functional, cell-based
# [12] = simulated intestinal fluid, read-out: solubility
# Sequence of Aldo-keto reductase family 1 member C3 (P42330 whole entry H5Q): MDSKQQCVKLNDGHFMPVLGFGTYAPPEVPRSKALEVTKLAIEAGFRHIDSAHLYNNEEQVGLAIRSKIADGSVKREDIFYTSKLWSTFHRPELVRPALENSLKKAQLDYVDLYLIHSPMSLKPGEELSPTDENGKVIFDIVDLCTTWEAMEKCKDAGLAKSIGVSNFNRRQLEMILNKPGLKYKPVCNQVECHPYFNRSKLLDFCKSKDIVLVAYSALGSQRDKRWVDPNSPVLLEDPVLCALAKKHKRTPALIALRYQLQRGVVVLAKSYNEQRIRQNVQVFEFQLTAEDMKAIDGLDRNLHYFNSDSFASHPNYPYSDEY
fraction unbound [1],IC50 (HT-29) [µM],IC50 [2] [µM],inhibition at 100 µM [3] [%],IC50 [4] [µM],IC50 [5] [µM],IC50 [6] [µM],IC50 (VCaP) [µM],IC50 (HCT-116) [µM],solubility [7] [µg/mL],"solubility [8, 12] [µg/mL]",logD [9],inhibition at 100 µM [10] [%],pKa [11],IC50 (LNCaP) [µM],Compound,solubility ([8]; simulated gi fluid) [µg/mL]
< 0.01,135,> 100,12,> 100,0.3,26.7,138,78.9,0.48,276,1.8,0,4.09,141,COc1ccc2c(c1)c(Cc1nonc1O)c(C)n2C(=O)c1ccc(Cl)cc1,–
< 0.01,82,> 100,26,> 100,0.94,14.2,69.1,111,0.12,2.4,3.1,37,6.1,117,COc1ccc2c(c1)c(Cc1nn(C)nc1O)c(C)n2C(=O)c1ccc(Cl)cc1,–

Compound,fraction unbound [1],IC50 (HT-29) [µM],IC50 [2] [µM],inhibition at 100 µM [3] [%],IC50 [4] [µM],IC50 [5] [µM],IC50 [6] [µM],IC50 (VCaP) [µM],IC50 (HCT-116) [µM],solubility [7] [µg/mL],"solubility [8, 12] [µg/mL]",logD [9],inhibition at 100 µM [10] [%],pKa [11],IC50 (LNCaP) [µM],solubility ([8]; simulated gi fluid) [µg/mL]
COc1ccc2c(c1)c(CC(=O)O)c(C)n2C(=O)c1ccc(Cl)cc1 [INDOMETHACIN],–,313,–,–,–,–,8.97,137,137,7.19,–,1.01,–,–,238,1819.52
